In ChEMBL document CHEMBL5352477, “Isoform selectivities of novel 4-hydroxycoumarin imines as inhibitors of myosin II” (Eur J Med Chem, 2023):
In brackets after ≈: the same amount, converted by molar mass. Activity calls are given as the source filed them. No cut-off for these calls is given here.

What was measured:
COS-7 [1] = assay: Inhibition of Non-muscle myosin IIB in African green monkey COS-7 cells assessed as inhibition of cytokinesis by measuring increase in nuclei to cell ratio (N/C) at 40 uM incubated for 24 hrs by fluorescein-diacetate, Hoechst 33342 and propidium iodide staining based fluorescence microscopy relative to control; settings: Chlorocebus aethiops
Procedure, shortened: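 COS-7 cells (4,000/well) preincubated 24 h at 37 °C in 5% CO2, then exposed 24 h to 40 μM compound, final 1% DMSO. Media and 1% DMSO served as negative controls; para-aminoblebbistatin 20 μM and blebbistatin 10 μM as positive controls. Stained 10 min with FDA 6 μM, Hoechst 33342 10 μM and PI 4 μM, then imaged; N/C counted excluding PI-positive nuclei. Triplicate wells, ≥2 experiments, ≥600 cells per well.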

[2] = (§1) Inhibition of full length chicken phosphorylated myosin 2 smooth muscle isoform derived from gizzard ATPase activity assessed as reduction in steady-state rabbit F-actin-activated Mg2+ ATPase activity incubated for 6 to 24 mins in presence of ATPase buffer at 7.0 containing Mgcl2 and ATP by fluorescence-based assay; assay type: tissue-based, Gallus gallus
[3] = Kinetic solubility of the compound in 2.5% DMSO/PBS at pH 7.4 incubated for 1 hrs by nephelometry; assay type: physicochemical; settings: for solubility kinetic at 1 h: 2.5% DMSO/PBS, pH 7.4, read-out: Kinetic_solubility; for Kinetic_solubility: buffer, pH 7.4, 1 h
Procedure, shortened: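 DMSO stock (20 mM) added to PBS pH 7.4, then serially diluted in quadruplicate at a constant 2.5% DMSO. Plates shaken 2 min, incubated 1 h at 37 °C, shaken 3 min, and turbidity read by nephelometry; average blank subtracted.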

[4] = as §1, with “rabbit” for “chicken phosphorylated”, “skeletal” for “smooth”, “Psoas muscle” for “gizzard”; assay type: tissue-based, Oryctolagus cuniculus
[5] = Inhibition of full length bovine Myosin-2 cardiac muscle isoform from left ventricle ATPase activity assessed as reduction in steady-state rabbit F-actin-activated Mg2+ ATPase activity incubated for 6 to 24 mins in presence of ATPase buffer at 7.0 containing Mgcl2 and ATP by fluorescence-based assay; parameters: species or system Bos taurus, Heart left ventricle
[6] = Selectivity index, ratio of IC50 for inhibition of full length bovine cardiac muscle myosin II ATPase activity to IC50 for inhibition of full length rabbit skeletal muscle myosin II ATPase activity
COS-7 [7] = assay: Cytotoxicity against Green monkey COS-7 cells assessed as reduction in cell viability incubated for 24 hrs by MTT assay; assay type: toxicity, cell-based; settings: chlorocebus aethiops, cos-7, 24 h
Procedure, shortened: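 COS-7 cells seeded at 2.5 × 10^4 per well, grown 24 h at 37 °C in 5% CO2, then treated 24 h with 20, 40, 100 or 200 μM compound in media with 1% DMSO (4 wells each). MTT 1.2 mM in PBS for 2 h in the dark, lysis in 0.1% NP-40/isopropanol with HCl, A564 read; CC50 and CC90 taken as concentrations giving 50% and 90% loss of viability.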

[8] = Hydrolytic stability of the compound ATPase assay buffer at pH 7 containing Mgcl2 and ATP assessed as half life by UV-visible spectrophotometry; assay type: physicochemical
Procedure, shortened: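 Compound diluted from 20 mM DMSO stock to 8 μM final (2% DMSO) in ATPase buffer: 10 mM MOPS pH 7.0, 50 mM NaCl, 0.1 mM EGTA, 5 mM MgCl2, 2 mM ATP, 1 mM DTT. Kept sealed at 30 °C; UV-vis spectrum (0.5 nm steps, 1 cm quartz) recorded at start and every 24 h against fresh reference solutions.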

SMILES	inhibition (COS-7 [1])	IC50 [2] [µM]	further results
CCCC/N=C(\C)C1C(=O)Oc2ccccc2C1=O (configuration not stated)	inactive	≥ 100	solubility kinetic at 1 h [3]: 607 µM (≈ 157 µg/mL)
CCOCC/N=C(\C)c1c(O)c2ccccc2oc1=O	inactive	≥ 100	IC50 [4]: 19 µM; IC50 [5]: 24 µM; Ratio IC50 [6]: 1.3; CC10 (COS-7 [7]): 184 µM; CC50 (COS-7 [7]): > 1000 µM
CCCC/N=C(\C)c1c(O)c2ccccc2[nH]c1=O	inactive	≥ 100	–
CCCCC/N=C(\C)c1c(O)c2ccccc2oc1=O	inactive	≥ 100	–
COc1ccc(COCCC/N=C(\C)c2c(O)c3ccccc3oc2=O)cc1	inactive	≥ 100	IC50 [4]: 50 µM; IC50 [5]: ≥ 100 µM; Kinetic_solubility [3]: 103 µM; CC10 (COS-7 [7]): 46 µM; CC50 (COS-7 [7]): > 200 µM
CCC/C(=N\Cc1ccccc1)c1c(O)c2ccccc2oc1=O	inactive	≥ 100	–
C/C(=N\Cc1ccc(C)cc1)c1c(O)c2ccccc2oc1=O	inactive	≥ 100	–
C/C(=N\Cc1cccnc1)c1c(O)c2ccccc2oc1=O	inactive	≥ 100	–
COc1cc(/C=C/C(=O)c2c(O)c3ccccc3oc2=O)ccc1O	inactive	≥ 100	IC50 [4]: ≥ 100 µM; IC50 [5]: ≥ 100 µM
C/C(=N\Cc1ccccc1)c1c(O)c2cc([N+](=O)[O-])ccc2oc1=O	inactive	≥ 100	–
C/N=C(\C)C1C(=O)Oc2ccccc2C1=O (configuration not stated)	inactive	≥ 100	–
COc1ccc(C/N=C(\C)c2c(O)c3ccccc3oc2=O)cc1	inactive	≥ 100	IC50 [4]: 1.6 µM; IC50 [5]: 5.4 µM; Ratio IC50 [6]: 3.4; CC10 (COS-7 [7]): 36 µM; CC50 (COS-7 [7]): > 200 µM
COCC/N=C(\C)c1c(O)c2ccccc2oc1=O	inactive	≥ 100	IC50 [4]: 90 µM; IC50 [5]: 52 µM; Ratio IC50 [6]: 0.6; CC10 (COS-7 [7]): 286 µM; CC50 (COS-7 [7]): > 200 µM
Cc1ccc2c(c1)C(=O)[C@]1(O)CCN(c3ccccc3)C1=N2	inactive	≥ 100	–
C/C(=N\Cc1ccccc1)c1c(O)c2ccccc2oc1=O	inactive	≥ 100	t1/2 [8]: > 6 days
C/C(=N\Cc1ccccc1C)c1c(O)c2ccccc2oc1=O	inactive	≥ 100	–
CC/N=C(\C)C1C(=O)Oc2ccccc2C1=O (configuration not stated)	inactive	≥ 100	–
CC(=N)C1C(=O)Oc2ccccc2C1=O (configuration not stated)	inactive	≥ 100	–
COCCOCCOCCC/N=C(\C)c1c(O)c2ccccc2oc1=O	inactive	≥ 100	IC50 [4]: ≥ 100 µM; IC50 [5]: ≥ 100 µM
COc1cccc(C/N=C(\C)c2c(O)c3ccccc3oc2=O)c1	inactive	≥ 100	IC50 [4]: 9.1 µM; IC50 [5]: 4.4 µM; Ratio IC50 [6]: 0.5; CC10 (COS-7 [7]): 39 µM; CC50 (COS-7 [7]): > 200 µM
Cc1ccc2c(c1)C(=O)[C@]1(O)CCN(c3ccc(N)cc3)C1=N2	–	≥ 100	–
C/C(=N\C(C)C)c1c(O)c2ccccc2[nH]c1=O	inactive	≥ 100	–
CC/C(=N\Cc1ccccc1)c1c(O)c2ccccc2oc1=O	inactive	≥ 100	–
C/C(=N\Cc1ccccc1)c1c(O)c2ccccc2n(C)c1=O	inactive	≥ 100	–
CCCCCC/N=C(\C)c1c(O)c2ccccc2oc1=O	inactive	≥ 100	–

SMILES	inhibition (COS-7 [1])	IC50 [2] [µM]	further results
C/C(=N\CC1CCCCC1)c1c(O)c2ccccc2[nH]c1=O	inactive	≥ 100	–
C/C(=N\CC(C)C)c1c(O)c2ccccc2[nH]c1=O	inactive	≥ 100	–
C/C(=N\Nc1ccccc1)c1c(O)c2ccccc2oc1=O	inactive	≥ 100	–
CCCCC/N=C(\C)c1c(O)c2ccccc2[nH]c1=O	inactive	≥ 100	–
CCC(C)/N=C(\C)c1c(O)c2ccccc2[nH]c1=O (configuration not stated)	inactive	≥ 100	–
C/C(=N\CCCOCc1ccc2c(c1)OCO2)c1c(O)c2ccccc2oc1=O	inactive	≥ 100	IC50 [4]: 29 µM; IC50 [5]: ≥ 100 µM; Kinetic_solubility [3]: 122 µM; CC10 (COS-7 [7]): 110 µM; CC50 (COS-7 [7]): > 200 µM
CCCCC/N=C(\C)c1c(O)c2cc([N+](=O)[O-])ccc2oc1=O	inactive	≥ 100	–
C/C(=N\Cc1cccc(C)c1)c1c(O)c2ccccc2oc1=O	inactive	≥ 100	–
CCC(C)/N=C(\C)c1c(O)c2ccccc2oc1=O (configuration not stated)	inactive	≥ 100	–
C/C(=N\CCCO)c1c(O)c2ccccc2oc1=O	inactive	≥ 100	–
CCCCN(CCC/N=C(\C)c1c(O)c2ccccc2oc1=O)Cc1cccc(OC)c1	inactive	≥ 100	IC50 [4]: ≥ 100 µM; IC50 [5]: ≥ 100 µM
O=c1oc2ccccc2c(O)c1/C=N/Cc1ccccc1	inactive	≥ 100	IC50 [4]: ≥ 100 µM; IC50 [5]: ≥ 100 µM; t1/2 [8]: 2.5 days
C/C(=N\CCO)c1c(O)c2ccccc2oc1=O	inactive	≥ 100	–
C/C(=N\Cc1ccncc1)c1c(O)c2ccccc2oc1=O	inactive	≥ 100	solubility kinetic at 1 h [3]: > 400 µM
C/C(=N\CCO)c1c(O)c2ccccc2[nH]c1=O	inactive	≥ 100	–
CCC/N=C(\C)c1c(O)c2ccccc2[nH]c1=O	inactive	≥ 100	–
CCC/N=C(\C)c1c(O)c2ccccc2oc1=O	inactive	≥ 100	–
CCOCCC/N=C/c1c(O)c2ccccc2oc1=O	inactive	≥ 100	IC50 [4]: 3.3 µM; IC50 [5]: ≥ 100 µM; Ratio IC50 [6]: > 30; CC10 (COS-7 [7]): 135 µM; CC50 (COS-7 [7]): > 1000 µM
COCCC/N=C(\C)c1c(O)c2ccccc2oc1=O	inactive	≥ 100	IC50 [4]: 11 µM; IC50 [5]: 38 µM; Ratio IC50 [6]: 3.5; CC10 (COS-7 [7]): 339 µM; CC50 (COS-7 [7]): > 1000 µM
CCOCCC/N=C(\C)c1c(O)c2ccccc2oc1=O	inactive	≥ 100	IC50 [4]: 2.5 µM; IC50 [5]: 8.1 µM; Ratio IC50 [6]: 3.2; Kinetic_solubility [3]: > 1250 µM; CC10 (COS-7 [7]): 53 µM; CC50 (COS-7 [7]): 980 µM
C/C(=N\Cc1ccccc1)c1c(O)c2ccccc2[nH]c1=O	inactive	≥ 100	–
C/C(=N\C(C)C)c1c(O)c2ccccc2oc1=O	inactive	≥ 100	–
C/C(=N\CC(C)C)c1c(O)c2ccccc2oc1=O	inactive	≥ 100	–
C/C(=N\OCc1ccccc1)c1c(O)c2ccccc2oc1=O	inactive	≥ 100	–
C/C(=N\Cc1ccccn1)c1c(O)c2ccccc2oc1=O	inactive	≥ 100	–
